High-throughput results deposited in PubChem BioAssay by several laboratories.
Yeast superoxide – caloric restriction mimetics inhibiting age-related superoxide in yeast | superoxide response (% of plate mean), % at 10 µM | S. cerevisiae aged cells, superoxide DHE fluorescence; active compounds read low | 0.18% of 330,000 active | AID 2690;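 active means superoxide response under a set limit, about three screen SD below normal, cut at about 65% in these data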;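 further: yeast aged for seven days with compound at 30 °C before DHE staining; 100% = average MFI of all compound-treated wells on the plate with controls excluded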
VIM-2 inhibitor – inhibitors of Pseudomonas aeruginosa VIM-2 metallo-beta-lactamase. AID 1527. inhibition, % at 5.6 µM. purified VIM-2, nitrocefin hydrolysis, epi-absorbance fluorescence. 0.89% of 290,000 active;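 active means inhibition above the mean of all tested compounds plus 3 SD, cutoff set per screening run, cut at about 7.5% in these data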;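 further: red hydrolysis product quenches plate fluorescence so inhibitors raise well fluorescence; 0% = enzyme with DMSO and 100% = DMSO without enzyme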
PvdQ acylase – P. aeruginosa PvdQ acylase inhibition; AID 488965; inhibition, % at 10 µM; purified PvdQ acylase, fluorescence plate reader; 0.063% of 340,000 active; in the data active means inhibition above about 30%, passing the limit was not always enough;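 further: 0% = vehicle neutral wells and 100% = reference inhibitor wells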
IMP-1 inh – blocks Pseudomonas aeruginosa IMP-1 metallo-beta-lactamase | purified IMP-1, nitrocefin hydrolysis, epi-absorbance fluorescence | inhibition, % at 5.6 µM | 0.45% of 290,000 active | AID 1556;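 active means inhibition above the mean plus 3 SD of all compounds in the same screening run, cut at about 4.5% in these data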;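 further: 0% = IMP-1 with DMSO and 100% = DMSO wells lacking enzyme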
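Material – recombinant IMP-1 enzyme, purified · Amount – IMP-1 0.2 nM before substrate addition · Medium – HEPES buffer pH 7.1 with ZnSO4 and Brij 35 · Timing – 25 °C, 15 min preincubation, 25 min reaction · Measured by – plate fluorescence quenching by hydrolysis product, ex 480/em 530 nm · Read-out – percent enzyme inhibition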
PHOSPHO1 inh – PHOSPHO1 (human) inhibition. Q8TCT1. recombinant PHOSPHO1, absorbance phosphatase assay. inhibition, % at 13.3 µM. 1.1% of 290,000 active. AID 1565; in the data active means inhibition above about 60%
Target sequence (Q8TCT1 whole entry, looked up): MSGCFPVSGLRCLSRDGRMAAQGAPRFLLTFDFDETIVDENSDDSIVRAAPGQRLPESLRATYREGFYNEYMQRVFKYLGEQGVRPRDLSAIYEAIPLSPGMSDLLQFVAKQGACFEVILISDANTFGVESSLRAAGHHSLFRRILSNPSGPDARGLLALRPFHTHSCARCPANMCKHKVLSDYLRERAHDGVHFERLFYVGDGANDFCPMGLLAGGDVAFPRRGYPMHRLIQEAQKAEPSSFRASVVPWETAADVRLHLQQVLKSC
* hit, by the source's call; x = no result given. Sampled rows, rich in hits. Any-hit rate of the full collection: about 2.2%.

SMILES | Yeast superoxide | VIM-2 inhibitor | PvdQ acylase | IMP-1 inh | PHOSPHO1 inh
COc1ccc(CC2CC(=O)N(c3ccc(C)cc3)C2=O)cc1 (configuration not stated) | 103 | -2 | -14 | -6 | 46
COc1ccc(-c2nn3c(C4CCCCC4)nnc3s2)cc1OC | 118 | 2 | 13 | -1 | 83*
Cc1cc(S(=O)(=O)N2CCCC(N(C)CCc3ccccn3)C2)c(C)s1 (configuration not stated) | 101 | -3 | -11 | -3 | 75*
CC/C(=N/NC(=O)c1ccc2c(c1)OCO2)c1ccccc1O | 92 | x | 2 | x | x
O=c1oc2cc(OCc3c(F)cccc3Cl)ccc2cc1-c1ccccn1 | 96 | -2 | -45 | -2 | x
COc1ccc(NS(=O)(=O)c2ccc(N3CCCC3)c(NC(=S)Nc3cccc(S(=O)(=O)N(C)C)c3)c2)cc1 | 88 | -1 | x | 0 | 64*
c1cc2c(cc1C1=NNC(=NC3CC3)SC1)OCCO2 | 102 | -6 | -10 | -1 | 21
O=C(NCCCN1CCCCC1)c1ccc2c(c1)NC(=O)c1ccccc1S2 | 97 | -2 | -8 | -5 | 28
Cc1ccc(-n2c(N)c(C(N)=O)sc2=S)c(C)c1 | 100 | -1 | 3 | 0 | 88*
COc1cc(CNCCc2ccccc2)cc(Br)c1OCC(=O)Nc1ccccc1C | 109 | -2 | -22 | -2 | 66*
Cc1cc(C(=O)NNC(=S)NC(=O)/C=C/c2ccccc2Cl)n[nH]1 | 107 | 0 | 3 | -2 | 94*
COc1ccc(-c2cc3nc(C)cc(C)n3n2)cc1 | 107 | -3 | -9 | -4 | 8
CCOc1ccc(-c2cn3ccccc3n2)cc1 | 111 | 0 | 50* | 0 | 24
CC1CN(Cc2ccco2)C(=S)NC1=O (configuration not stated) | x | x | -4 | x | x
CCOC(=O)c1sc(NC(=O)CN2C(=O)C3CC=CCC3C2=O)nc1C (configuration not stated) | 110 | x | -8 | x | x
CC1CN(S(=O)(=O)c2ccc(CN3C(=O)c4cccnc4C3=O)s2)c2ccccc2O1 (configuration not stated) | 110 | 2 | -6 | -2 | 33
Cn1cc(C=O)c2cc(F)ccc21 | 103 | 1 | -15 | 1 | 56
O=C(O)CCCN1C(=O)/C(=C/c2cn(-c3ccccc3)nc2-c2cccs2)SC1=S | x | -1 | -12 | -3 | 72*
CC(C)CCNC(=O)c1cc2c(=O)n3ccccc3nc2s1 | 112 | 5 | -8 | -2 | 47
COCCCn1c(SCC(=O)Nc2ccc(C)cc2)nc2ccccc2c1=O | 82 | -2 | -3 | -1 | -6
O=C1c2cccc3cccc(c23)C(=O)N1CCN1CCN(C(=S)Nc2ccccc2)CC1 | 105 | 7.8* | 7 | -3 | 17
Cc1ccc(-c2c(C(=O)O)c(C(=O)O)c3n2CCC3)cc1 | 87 | 9.8* | -11 | -2 | 24
Cc1c(-c2ccccc2)c(-c2ccc(OCCN(C)C)cc2)n2ccccc12 | x | x | -18 | x | x
CC(=O)C1=C(C)NC(SCC(=O)Nc2nccs2)=C(C#N)C1c1ccccc1Cl (configuration not stated) | 100 | -5 | -4 | -2 | -14
COc1cc(/C=N/n2c(-c3ccccc3)n[nH]c2=S)ccc1O | 86 | 0 | -15 | -4 | 103*
SMILES | Yeast superoxide | VIM-2 inhibitor | PvdQ acylase | IMP-1 inh | PHOSPHO1 inh
Cc1cc(C)c2c(N)c3cccc(C)c3nc2n1 | 98 | 18* | -12 | -1 | 5
Cc1ccc(S(=O)(=O)NNC(=O)c2cccs2)c(C)c1 | 100 | 0 | -7 | -4 | 7
CCOc1ccc(N(C)c2ccc(/C=C3/SC(=S)NC3=O)cc2)cc1 | 100 | 2 | 7 | 6.5* | -12
CC(O)C(NS(=O)(=O)c1ccc2ccccc2c1)C(=O)OCC(=O)Nc1ccccc1OC(F)F (configuration not stated) | x | x | -13 | x | x
C[C@H](CO)N1C[C@H](C)[C@@H](CN(C)S(=O)(=O)c2cn(C)cn2)Oc2c(NS(=O)(=O)c3cccs3)cccc2C1=O | 108 | x | 12 | x | x
O=C(C(Cl)c1ccccc1)N1CCOCC1 (configuration not stated) | 96 | -1 | 8 | -2 | 27
CCOc1ccc(N2C(=O)CS/C2=C(\C(Cl)=C(Cl)Cl)[N+](=O)[O-])cc1 | 90 | 0 | -10 | -3 | 86*
